For series [1], the system named is Mus musculus. Put plainly: Toxicity in BALB/c mouse assessed as gastric inflammation at 150 mg/kg/day, po. The settings on record: in vivo. It is filed as organism-based, Stomach. Further details: route oral.
Series [2] has as its system Mus musculus. Put plainly: Toxicity in BALB/c mouse assessed as occurrence of hemorrhage at 150 mg/kg/day, po. Format: organism-based. More on the design: route oral. The following applies: in vivo. In outline: (§1)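 Female BALB/c mice (n = 5 per dose), dosed once daily for 5 consecutive days p.o. (20 ml/kg) or i.v. (10 ml/kg) with compound in sterile water, prepared fresh daily under yellow light. Vehicle controls n = 5 per route. Clinical observations, body weights, serum chemistry and hematology on day 6 before necropsy; histopathology of formalin-fixed tissues. Chemistry analysed by one-way ANOVA with Dunnett's posttest.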

In series [3] the test system is Mus musculus. Put plainly: Toxicity in BALB/c mouse assessed as splenic lymphoid depletion at 150 mg/kg/day, po. Format: organism-based. More on the design: route oral. The following applies: in vivo. In outline: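 Five-day repeat-dose study in female BALB/c mice (n = 5 per dose level): oral dosing once daily for five consecutive days in sterile water prepared fresh daily under yellow light, 20 ml/kg. Vehicle controls received sterile water only. Clinical observations and body weights were recorded, with blood for hematology and serum chemistry taken on day 6 before necropsy. A veterinary pathologist examined formalin-fixed tissues.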

Series [4] relates to Mus musculus. Put plainly: Toxicity in BALB/c mouse assessed as ataxia at 100 mg/kg/day, ip after second dose. Format: organism-based. More on the design: route intraperitoneal. The following applies: in vivo.
The subject of series [5] is Mus musculus. Put plainly: Toxicity in BALB/c mouse assessed as tremor at 100 mg/kg/day, ip after second dose. It is filed as organism-based. More on the design: route intraperitoneal. The settings on record: in vivo. Put shortly: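 Acute overt toxicity was checked in uninfected female BALB/c mice before the efficacy work. Compounds were given intraperitoneally once daily for 5 days, and mice were watched for clinical signs such as ruffled fur, hypoactivity, tremors, ataxia and startle, and for survival.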

A short description of series [6]: Tmax in Swiss Webster mouse at 16.5 mg/kg, po by HPLC-MS/MS analysis. The following applies: in vivo. Further details: dose 16.5 mg/kg, route oral. Format: ADME, organism-based. In outline:
(§2)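 Male Swiss Webster mice (n = 3 per time point), single dose by oral gavage (sterile water solution) or tail-vein bolus i.v. (water diluted 1:1 with 2× saline, over ~10–20 s); dose volume 5 ml/kg. Terminal blood sampled from 5 min to 72 h postdose; plasma quantified by HPLC-MS/MS (positive-ion SRM). Noncompartmental analysis gave Cmax, Tmax, AUC0-∞, CL, Vss; bioavailability from p.o. versus i.v. exposure.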

The subject of series [7] is Mus musculus. Put plainly: Volume of distribution in Swiss Webster mouse at 16.5 mg/kg, po by HPLC-MS/MS analysis. It is filed as ADME, organism-based. The settings on record: in vivo. More on the design: dose 16.5 mg/kg, route oral. In outline:
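Male Swiss Webster mice (n = 3 per time point) got a single oral gavage dose in sterile water, 5 ml/kg. The 5 mM formulation was a clear solution; the 20 and 40 mM formulations were gelatinous. Terminal blood was collected from 5 min to 72 h postdose, and plasma was analysed by HPLC-MS/MS. Volume of distribution came from noncompartmental analysis.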

Series [8] can be described thus: Cmax in Swiss Webster mouse at 66 mg/kg, po by HPLC-MS/MS analysis. Format: ADME, organism-based. More on the design: dose 66 mg/kg, route oral. The settings on record: in vivo. In outline:
(§3)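 Male Swiss Webster mice, n = 3 per time point. For i.v., the compound was dissolved in sterile water, diluted 1:1 with 2× saline, and given as a tail-vein bolus over ~10–20 s. For p.o., it was given by gavage in sterile water. Dose volume was 5 ml/kg. Terminal plasma was taken from 5 min to 72 h and measured by HPLC-MS/MS (calibration 2.5–10,000 nM). Parameters came from noncompartmental analysis.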

Series [9] can be described thus: Tmax in Swiss Webster mouse at 66 mg/kg, po by HPLC-MS/MS analysis. It is filed as ADME, organism-based. Further details: dose 66 mg/kg, route oral. The following applies: in vivo. Put shortly:
as §2

In series [10] the test system is Mus musculus. Put plainly: AUC (0 to infinity) in Swiss Webster mouse at 131 mg/kg, po by HPLC-MS/MS analysis. It is filed as ADME, organism-based, Plasma. More on the design: dose 131 mg/kg, route oral, time infinity. The following applies: in vivo. In outline: as §3
The subject of series [11] is Mus musculus. The series is described as follows: Toxicity in BALB/c mouse assessed as occurrence of tremor at 30 mg/kg, iv. The following applies: in vivo. It is filed as organism-based. More on the design: dose 30 mg/kg, route intravenous. In outline:
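Single-dose escalation: female BALB/c mice (n = 1 per dose level) given one i.v. dose in sterile water (10 ml/kg), 5–50 mg/kg, observed for 2 days.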

Series [12] concerns Mus musculus. Put plainly: Toxicity in BALB/c mouse assessed as occurrence of ruffled fur at 150 mg/kg/day, po administered for five days measured on day 4. It is filed as organism-based. Further details: route oral. The following applies: in vivo. In outline: as §1
Series [13] deals with Mus musculus. Put plainly: Toxicity in BALB/c mouse assessed as decrease in liver weight at 150 mg/kg/day, po administered for five days. Format: organism-based. Further details: route oral. The following applies: in vivo. In outline:
as §1

Series [14] relates to Mus musculus. Put plainly: Hepatotoxicity in BALB/c mouse assessed as ALT level in serum at 10 mg/kg/day, iv administered for five days (Rvb= 34 U/L). Format: toxicity, organism-based. More on the design: route intravenous. The following applies: in vivo.
Series [15] can be described thus: Induction of mutagenicity in Salmonella serovar Typhimurium TA 100 assessed as number of revertant colonies at 10 ug by Ames assay in presence of Aroclor 1254-induced rat liver S9 metabolic activation system. Format: toxicity, subcellular, Salmonella enterica subsp. enterica serovar Typhimurium. Put shortly:
(§4)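 Ames plate incorporation with S. Typhimurium TA98 and TA100, with or without Aroclor 1254-induced rat liver S9 (10% vol/vol). Compound was dissolved in sterile water and serially diluted to 1–500 μg/plate. Positive controls were 2-nitrofluorene and sodium azide without S9, and 2-aminoanthracene with S9; sterile water and DMSO served as vehicles. Revertant colonies and background lawn were scored. A mutagen was defined as a mean revertant count at least 2-fold over solvent control. Single experiment.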
On the technique in general: The Ames test detects mutagens through reverse mutation in bacteria.

The nature of series [16]: Induction of mutagenicity in Salmonella serovar Typhimurium TA 100 assessed as number of revertant colonies at 1 ug by Ames assay. The settings on record: in vivo. Format: toxicity, Salmonella enterica subsp. enterica serovar Typhimurium. Put shortly: as §4
The subject of series [17] is Mus musculus. The series is described as follows: Toxicity in BALB/c mouse at 50 mg/kg/day, po administered for five days. Format: organism-based. More on the design: route oral. The following applies: in vivo.
Series [18] relates to Leishmania donovani. Put plainly: Antileishmanial activity against Leishmania donovani WR378 infected in golden Syrian hamster assessed as reduction in liver parasitemia at 30 mg/kg/day, po administered for five days. Format: functional. The settings on record: 120 h. Put shortly: (§5)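 11-day golden hamster VL model adapted from an 8-day method, using L. donovani WR378 metacyclic promastigotes. Dosing was oral, once daily for 5 days. Animals were euthanized on day 11 post-infection. Liver, spleen and femoral bone marrow (flushed with Schneider's medium) were harvested.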

Series [19] concerns Leishmania donovani. The series is described as follows: Antileishmanial activity against Leishmania donovani WR378 infected in golden Syrian hamster assessed as reduction in liver parasitemia at 100 mg/kg/day, po administered for five days. It is filed as functional. The settings on record: 120 h. Put shortly:
as §5

The subject of series [20] is Leishmania donovani. The series is described as follows: Antileishmanial activity against Leishmania donovani WR378 infected in golden Syrian hamster assessed as reduction in spleen parasitemia at 100 mg/kg/day, po administered for five days. The following applies: 120 h. Format: functional. In outline:
as §5

The nature of series [21]: Oral bioavailability in Swiss Webster mouse at 70 mg/kg by HPLC-MS/MS analysis. It is filed as ADME, organism-based. The settings on record: in vivo. In outline: as §2
The test system of series [22] is Mus musculus. The series is described as follows: Hepatotoxicity in BALB/c mouse assessed as ALT level in serum at 30 mg/kg/day, iv administered for five days (Rvb= 34 U/L). It is filed as toxicity, organism-based. The following applies: in vivo. More on the design: route intravenous.
The test system of series [23] is Mus musculus. The series is described as follows: Renal toxicity in BALB/c mouse assessed as phosphorus level in serum at 30 mg/kg/day, iv administered for five days (Rvb= 6.1 mg/dl). Format: organism-based. Further details: route intravenous. The settings on record: in vivo. In outline: as §1
The test system of series [24] is Mus musculus. Put plainly: Renal toxicity in BALB/c mouse assessed as blood urea nitrogen level in serum at 150 mg/kg/day, po administered for five days (Rvb= 29 mg/dl). The settings on record: in vivo. Format: organism-based. More on the design: route oral. In outline:
as §1

Series [25] can be described thus: Induction of mutagenicity in Salmonella serovar Typhimurium TA 98 assessed as number of revertant colonies at 10 ug by Ames assay in presence of Aroclor 1254-induced rat liver S9 metabolic activation system. It is filed as toxicity, subcellular, Salmonella enterica subsp. enterica serovar Typhimurium. In outline:
as §4

The nature of series [26]: Drug level in Swiss Webster mouse liver at 5 mg/kg, iv after 2 hrs by HPLC/UV analysis. The settings on record: read-out: Drug uptake.
Series [27] in a line: Drug level in Swiss Webster mouse kidney at 70 mg/kg, po after 2 hrs by HPLC/UV analysis. The following applies: read-out: Drug uptake.

The record followed here is ChEMBL document CHEMBL1275590, “Novel arylimidamides for treatment of visceral leishmaniasis” (Antimicrob Agents Chemother, 2010).

`CCOc1cc(NC(=N)c2ccccn2)ccc1-c1ccc(-c2ccc(NC(=N)c3ccccn3)cc2OCC)o1`: the Activity entry in [1], in [2], in [3], in series [4], in series [5] and in series [11] was “Toxic” each time. Moreover, the figures for the Activity entry in series [12], in series [13] and in series [14] were “Toxic”, “Toxic” and 40 U/L, respectively. For the same molecule, the Tmax in [6] and in [9] was 2 h in each case. Also, in [7], the Vd stood at 57 L/kg. Further, the Cmax – broadly, the highest concentration seen after dosing – in series [8] is 0.4 µM. The AUC – broadly, concentration integrated over time – in series [10] was determined as 30 µM·h.

For `CC(C)Oc1cc(NC(=N)c2ccccn2)ccc1-c1ccc(-c2ccc(NC(=N)c3ccccn3)cc2OC(C)C)o1`, the Activity is 148 in series [15]; 152 in [16]; “Non-toxic” in [17]; 35 U/L in series [22]; 7.6 mg/dL in series [23]; 29 U/L in [24]. Also, in [25], the Activity is 38. Moreover, in series [18], the inhibition in vivo – broadly, the relative decrease from the control value, in per cent – at 30 mg/kg/day was 75%. Also, the values for the inhibition in vivo at 100 mg/kg/day in [19] and in series [20] were 89% and 79%, respectively. The bioavailability (as a rule, dose-corrected exposure relative to a reference, in per cent) in [21] stood at 10.4%. The concentration at 2 h was 18.7 µM in series [26] and 30.3 µM in [27].
